The text below walks through data of ChEMBL document CHEMBL1152827, “Bis-pyrazolines: synthesis, characterization and antiamoebic activity as inhibitors of growth of Entamoeba histolytica” (Eur J Med Chem, 2009).

Assay [1] deals with Entamoeba histolytica. The experiment in a line: Antiamoebic activity against Entamoeba histolytica HM-1:IMSS trophozoites after 72 hrs by microdilution method. The class given is functional, organism-based. An outline of the steps: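 E. histolytica HM1:IMSS trophozoites grown in TYIS-33 medium. Compounds dissolved in DMSO, diluted in medium to 1 mg/ml, then two-fold serial dilutions. Inoculum 1.7 × 10⁴ organisms/well. Plates gassed with N₂ and held at 37 °C for 72 h. Amoebae fixed in cold MeOH and stained with eosin, dye released with 0.1 N NaOH, OD read at 490 nm. Percent inhibition plotted against log dose; IC50 from linear regression.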
In general terms: In broth dilution the organism is exposed to a series of concentrations in liquid medium.

A short description of assay [2]: Cytotoxicity against human kidney epithelial cells after 44 hrs by MTT assay. Particulars: Epithelial cell. The class given is cell-based.
A short description of assay [3]: Selectivity index, ratio of IC50 for human kidney epithelial cells to IC50 for Entamoeba histolytica HM-1:IMSS trophozoites. Set-up: species or system Epithelial cell. The method, boiled down:
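Safety index calculated as IC50 in human kidney epithelial cells (MTT, 44 h plus 4 h) divided by IC50 against E. histolytica HM1:IMSS (72 h eosin-stained microdilution assay).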

As usually defined, the IC50 is the point on the concentration scale where inhibition reaches its midpoint. Take `S=C(N1CCCC1)N1N=C(c2ccccc2)CC1c1ccc(C2CC(c3ccccc3)=NN2C(=S)N2CCCC2)cc1` (configuration not stated): the results for the IC50 in assay [1] and in assay [2] were over 1800 nM and over 90000 nM, respectively. Besides, the “Ratio IC50” value in assay [3] is over 50.

Turning to `O=[N+]([O-])c1ccc(NC(=S)N2N=C(c3ccccc3)CC2c2ccc(C3CC(c4ccccc4)=NN3C(=S)Nc3ccc([N+](=O)[O-])cc3)cc2)cc1` (configuration not stated), the IC50 is 420 nM in assay [1] and over 90000 nM in assay [2]. Further, in assay [3], the “Ratio IC50” value is over 214.

Consider `S=C(NC1CCCC1)N1N=C(c2ccccc2)CC1c1ccc(C2CC(c3ccccc3)=NN2C(=S)NC2CCCC2)cc1` (configuration not stated), for which the half-maximal inhibitory concentration (IC50) in assay [1] is over 1800 nM; in assay [2], over 90000 nM. In addition, the “Ratio IC50” value in assay [3] is recorded as over 50.

Take `S=C(NC1CCCCCCC1)N1N=C(c2ccccc2)CC1c1ccc(C2CC(c3ccccc3)=NN2C(=S)NC2CCCCCCC2)cc1` (configuration not stated): the IC50 in assay [1] is 920 nM; in assay [2], over 90000 nM. Further, the “Ratio IC50” value in assay [3] was over 97.8.

Take `NC(=S)N1N=C(c2ccccc2)CC1c1ccc(C2CC(c3ccccc3)=NN2C(N)=S)cc1` (configuration not stated): the IC50 was 1570 nM in assay [1] and over 90000 nM in assay [2]. For the same molecule, the “Ratio IC50” value in assay [3] is over 57.3.

Turning to `Cc1cccc(NC(=S)N2N=C(c3ccccc3)CC2c2ccc(C3CC(c4ccccc4)=NN3C(=S)Nc3cccc(C)c3)cc2)c1` (configuration not stated), the results for the IC50 in assay [1] and in assay [2] were over 1800 nM and over 90000 nM, respectively. For the same molecule, the “Ratio IC50” value in assay [3] is reported as over 50.

With `Fc1ccc(NC(=S)N2N=C(c3ccccc3)CC2c2ccc(C3CC(c4ccccc4)=NN3C(=S)Nc3ccc(F)cc3F)cc2)c(F)c1` (configuration not stated), the IC50 in assay [1] is 620 nM; in assay [2] it was over 90000 nM. For the same molecule, the “Ratio IC50” value in assay [3] is given as over 145.

For `S=C(NC1CCCCC1)N1N=C(c2ccccc2)CC1c1ccc(C2CC(c3ccccc3)=NN2C(=S)NC2CCCCC2)cc1` (configuration not stated), the IC50 was 1160 nM in assay [1] and over 90000 nM in assay [2]. Besides, in assay [3], the “Ratio IC50” value is over 77.6.

On to `Cc1ccc(NC(=S)N2N=C(c3ccccc3)CC2c2ccc(C3CC(c4ccccc4)=NN3C(=S)Nc3ccc(C)cc3)cc2)cc1` (configuration not stated), for which the IC50 is over 1800 nM in assay [1] and over 90000 nM in assay [2]. In addition, in assay [3], the “Ratio IC50” value was over 50.

`CN(Cc1ccccc1)C(=S)N1N=C(c2ccccc2)CC1c1ccc(C2CC(c3ccccc3)=NN2C(=S)N(C)Cc2ccccc2)cc1` (configuration not stated): the 50% inhibitory concentration (IC50) was over 1800 nM in assay [1] and over 90000 nM in assay [2]. Besides, the “Ratio IC50” value in assay [3] is over 50.

With `Cc1ncc([N+](=O)[O-])n1CCO` [METRONIDAZOLE], in assay [2], the IC50 is over 100000 nM. Further, the “Ratio IC50” value in assay [3] is over 55.55.
